Publication PMC7396963 (Journal of pharmaceutical and biomedical analysis, 2018)
Where two headings read alike, the source gives them in different places.

Columns and labels:
UGT1A1 = biological target: T1, UGT1A1 (Homo sapiens, UniProt P22309); assay: Glucuronidation kinetics of NBIF by recombinant UGT1A1; type: in vitro ADME; settings: glucuronide formation from NBIF
T1 sequence (P22309 26-533): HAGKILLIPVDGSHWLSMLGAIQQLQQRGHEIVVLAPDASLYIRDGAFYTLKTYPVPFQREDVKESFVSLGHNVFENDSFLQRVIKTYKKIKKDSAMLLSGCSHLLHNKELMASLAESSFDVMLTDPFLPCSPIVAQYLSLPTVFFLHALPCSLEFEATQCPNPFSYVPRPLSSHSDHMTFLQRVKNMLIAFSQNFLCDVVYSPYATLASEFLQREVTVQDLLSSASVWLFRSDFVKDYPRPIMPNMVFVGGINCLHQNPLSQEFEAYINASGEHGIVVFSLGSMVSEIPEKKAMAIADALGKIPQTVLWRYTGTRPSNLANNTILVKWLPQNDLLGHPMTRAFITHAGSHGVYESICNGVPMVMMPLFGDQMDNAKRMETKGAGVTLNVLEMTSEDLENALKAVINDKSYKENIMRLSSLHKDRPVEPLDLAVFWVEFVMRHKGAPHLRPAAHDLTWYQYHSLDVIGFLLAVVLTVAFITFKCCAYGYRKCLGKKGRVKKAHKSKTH
In short: (§1)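 Incubation in 50 mM Tris-HCl (pH 7.4) with 4.0 mM MgCl2, 22 μg/mL alamethicin, 4.4 mM saccharolactone and 3.5 mM UDPGA. Enzyme source is recombinant UGT or pooled liver or intestinal microsomes, as the line states. Test compound 0.16–80 μM, 1 h. Ice-cold acetonitrile stop, centrifugation, UHPLC/Q-TOF-MS semi-quantification of glucuronides. Minus-UDPGA control. Triplicate. Michaelis-Menten or substrate-inhibition model chosen by Eadie-Hofstee plot; CLint = Vmax/Km.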

[1] = Glucuronidation kinetics of NBIF in DLM; type: in vitro ADME, dogs; settings: glucuronide formation from NBIF, UDPGA-supplemented DLM
In short: as §1

UGT1A9 = biological target: T2, UGT1A9 (Homo sapiens, UniProt O60656); assay: Glucuronidation kinetics of NBIF by recombinant UGT1A9; type: in vitro ADME; settings: for Vmax: glucuronide formation from NBIF, recombinant UGT1A9
T2 sequence (O60656 26-530): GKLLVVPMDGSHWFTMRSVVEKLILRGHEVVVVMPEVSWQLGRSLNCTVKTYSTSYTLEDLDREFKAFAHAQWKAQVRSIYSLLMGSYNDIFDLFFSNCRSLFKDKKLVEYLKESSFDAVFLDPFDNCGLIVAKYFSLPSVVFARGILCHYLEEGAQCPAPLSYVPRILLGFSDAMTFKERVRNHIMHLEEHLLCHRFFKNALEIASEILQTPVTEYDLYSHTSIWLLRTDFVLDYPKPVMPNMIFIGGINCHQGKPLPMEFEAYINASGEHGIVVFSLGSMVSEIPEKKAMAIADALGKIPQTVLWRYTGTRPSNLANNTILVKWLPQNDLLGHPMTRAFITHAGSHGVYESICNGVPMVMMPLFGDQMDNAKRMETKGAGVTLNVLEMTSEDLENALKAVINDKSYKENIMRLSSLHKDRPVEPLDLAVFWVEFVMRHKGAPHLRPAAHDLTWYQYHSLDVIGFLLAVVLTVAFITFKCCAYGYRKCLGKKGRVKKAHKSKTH
In short: as §1

[2] = Glucuronidation kinetics of NBIF in RLM; type: in vitro ADME, rats; settings: glucuronide formation from NBIF, UDPGA-supplemented RLM
In short: as §1

[3] = Glucuronidation kinetics of NBIF in HLM; type: in vitro ADME, human
In short: as §1

[4] = Glucuronidation kinetics of NBIF in RaLM; type: in vitro ADME, rabbits; settings: glucuronide formation from NBIF, UDPGA-supplemented RaLM
In short: as §1

[5] = Glucuronidation kinetics of NBIF in MLM; type: in vitro ADME, mice; settings: glucuronide formation from NBIF, UDPGA-supplemented MLM
In short: as §1

[6] = Glucuronidation kinetics of NBIF in HIM; type: in vitro ADME, human; settings: glucuronide formation from NBIF, UDPGA-supplemented HIM
In short: as §1

UGT1A8 = biological target: T3, UGT1A8 (Homo sapiens, UniProt Q9HAW9); assay: Glucuronidation kinetics of NBIF by recombinant UGT1A8; type: in vitro ADME; settings: glucuronide formation from NBIF
T3 sequence (Q9HAW9 26-530): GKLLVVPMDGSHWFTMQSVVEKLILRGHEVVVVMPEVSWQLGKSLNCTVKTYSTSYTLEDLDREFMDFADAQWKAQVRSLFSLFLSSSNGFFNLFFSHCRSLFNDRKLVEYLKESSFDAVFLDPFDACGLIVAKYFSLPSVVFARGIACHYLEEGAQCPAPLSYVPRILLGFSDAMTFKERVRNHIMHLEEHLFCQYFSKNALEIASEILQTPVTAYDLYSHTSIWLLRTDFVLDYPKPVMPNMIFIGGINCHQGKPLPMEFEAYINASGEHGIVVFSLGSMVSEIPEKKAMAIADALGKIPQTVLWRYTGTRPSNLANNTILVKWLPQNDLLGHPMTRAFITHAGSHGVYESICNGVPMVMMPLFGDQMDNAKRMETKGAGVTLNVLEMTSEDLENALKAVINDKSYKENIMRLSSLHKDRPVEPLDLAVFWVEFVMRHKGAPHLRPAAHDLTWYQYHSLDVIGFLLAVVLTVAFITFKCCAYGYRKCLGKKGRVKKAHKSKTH
In short: as §1

UGT1A7 = biological target: T4, UGT1A7 (Homo sapiens, UniProt Q9HAW7); assay: Glucuronidation kinetics of NBIF by recombinant UGT1A7; type: in vitro ADME; settings: glucuronide formation from NBIF
T4 sequence (Q9HAW7 26-530): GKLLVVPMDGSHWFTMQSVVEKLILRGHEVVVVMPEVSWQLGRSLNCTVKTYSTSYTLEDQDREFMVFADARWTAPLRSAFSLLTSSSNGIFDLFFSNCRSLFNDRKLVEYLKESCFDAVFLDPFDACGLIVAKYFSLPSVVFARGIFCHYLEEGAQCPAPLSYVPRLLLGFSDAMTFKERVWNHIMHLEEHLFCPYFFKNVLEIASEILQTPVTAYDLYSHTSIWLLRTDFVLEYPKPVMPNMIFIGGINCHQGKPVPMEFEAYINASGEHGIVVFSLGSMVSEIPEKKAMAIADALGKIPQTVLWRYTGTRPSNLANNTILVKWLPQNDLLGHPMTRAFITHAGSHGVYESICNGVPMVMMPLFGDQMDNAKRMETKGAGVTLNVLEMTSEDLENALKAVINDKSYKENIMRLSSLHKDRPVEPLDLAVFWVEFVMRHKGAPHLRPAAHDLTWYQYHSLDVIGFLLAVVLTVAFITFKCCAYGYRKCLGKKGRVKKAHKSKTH
In short: as §1

[7] = Glucuronidation kinetics of NBIF in MkLM; type: in vitro ADME, monkeys; settings: glucuronide formation from NBIF, UDPGA-supplemented MkLM
In short: as §1

human carboxylesterase 2 = settings: cited from earlier work
platelet aggregation = settings: inhibition of platelet aggregation; cited from earlier work
[8] = Species difference analysis of NBIF metabolism; type: in vitro ADME; settings: CLint, HLM versus animal liver microsomes
In short: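 CLint values (Vmax/Km from model fits) for oxidation and glucuronidation come from pooled human liver microsomes and from monkey, rat, mouse, dog and rabbit liver microsomes. Each was incubated with test compound at 0.16–80 μM, using NADPH-supplemented oxidation or UDPGA/alamethicin glucuronidation conditions. Metabolites were measured by UHPLC/Q-TOF-MS in triplicate.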

[9] = biological target: human monoamine oxidase-A; settings: cited from earlier work
[10] = inhibitory effect on HLM; cited from earlier work
[11] = biological target: human monoamine oxidase-B; settings: cited from earlier work
[12] = tested on: UDP-glucuronosyltransferase 1A1 (UGT1A1); settings: inhibitory effect on UGT1A1; cited from earlier work
α-glucosidase = α-glucosidase inhibitory activities; cited from earlier work
[13] = glucuronidation; cited from earlier work
[14] = glucuronidation; cited from earlier work; remark: listed apart in the source
[15] = glucuronide formation from NBIF, UDPGA-supplemented HLM

Structure (SMILES)	Ki (UGT1A1) [µM]	Vmax (UGT1A1) [pmol/min/mg]	Vmax (UGT1A9) [pmol/min/mg]	Ki [2] [µM]	Ki [5] [µM]	Vmax (UGT1A8) [pmol/min/mg]	Ki (UGT1A7) [µM]	Vmax (UGT1A7) [pmol/min/mg]	Vmax [1] [pmol/min/mg]	Vmax [2] [pmol/min/mg]	Vmax [3, 15] [pmol/min/mg]	Vmax [4] [pmol/min/mg]	Vmax [5] [pmol/min/mg]	Vmax [6] [pmol/min/mg]	Vmax [7] [pmol/min/mg]	further results
CC(C)=CCc1cc(-c2coc3cc(O)ccc3c2=O)ccc1O [NBIF, Neobavaisoflavone]																IC50 (human carboxylesterase 2): 6.39 µM; IC50 (platelet aggregation): 2.5 µM; microsomal CLint (UGT1A9; human, recombinant UGT1A9, pH 7.4): 1070 µL/min/mg; species differences in glucuronidation [8]: approximately 2.3 fold; species differences in the phase I metabolism [8]: approximately 16.1 fold; IC50 [9]: 66.5 µM; IC50 [10]: 2.25 µM; microsomal CLint ([3]; human, human liver microsomes (HLM) and HIM, pH 7.4): 60 to 949 µL/min/mg; IC50 [11]: 77.3 µM; IC50 [12]: 2.42 µM; IC50 (α-glucosidase): 27.7 µM
COc1ccc(-c2oc3c(CC=C(C)C)c(O)cc(O)c3c(=O)c2O)cc1 [icaritin]																CLint values [13]: more than 270 μL/min/mg
COc1ccc(-c2oc3c(CCC(C)(C)O)c(O)cc(O)c3c(=O)c2O)cc1 [wushanicaritin]																CLint values [14]: > 160 µL/min/mg

More lines, main results first:

Ki (UGT1A1) [µM]	Vmax (UGT1A1) [pmol/min/mg]	Vmax (UGT1A9) [pmol/min/mg]	Ki [2] [µM]	Ki [5] [µM]	Vmax (UGT1A8) [pmol/min/mg]	Ki (UGT1A7) [µM]	Vmax (UGT1A7) [pmol/min/mg]	Structure (SMILES)	Vmax [1] [pmol/min/mg]	Vmax [2] [pmol/min/mg]	Vmax [3, 15] [pmol/min/mg]	Vmax [4] [pmol/min/mg]	Vmax [5] [pmol/min/mg]	Vmax [6] [pmol/min/mg]	Vmax [7] [pmol/min/mg]	further results
291.1 ± 100.1	912.4 ± 49.36	70.01 ± 1.37	24.73 ± 4.75	38.19 ± 10.18	419.1 ± 18.69	61.82 ± 13.5	11.93 ± 0.55	CC(C)=CCc1cc(-c2coc3cc(O[C@@H]4O[C@H](C(=O)O)[C@@H](O)[C@H](O)[C@H]4O)ccc3c2=O)ccc1O [G1, NBIF-7-O-glucuronide]	1807.0 ± 48.14	2490.0 ± 249.5	1788.0 ± 203.6	3006.0 ± 103.8	3589.0 ± 432.9	409.3 ± 18.9	4129.0 ± 182.8	Ki [3, 15]: 48.45 ± 13.86 µM
401.2 ± 135.7	48.33 ± 1.59	805.9 ± 17.46	9.09 ± 1.82	31.68 ± 9.16	147.0 ± 6.84	154.5 ± 44.85	135.3 ± 4.36	CC(C)=CCc1cc(-c2coc3cc(O)ccc3c2=O)ccc1O[C@@H]1O[C@H](C(=O)O)[C@@H](O)[C@H](O)[C@H]1O [G2, NBIF-4′-O-glucuronide]	3363.0 ± 85.47	826.6 ± 99.48	919.1 ± 20.23	3411.0 ± 155.5	3878.0 ± 563.1	8655.0 ± 1021.0	7072.0 ± 228.4	Ki [6]: 33.32 ± 7.95 µM
